Measured values from different studies.
Lines come from different studies, so protocols differ.
Target: Wee1-like protein kinase 2 (WEE2, Homo sapiens, UniProt P0C1S8)

Structure (SMILES)	read-out	method	concentration	remaining binding [%]
c1cnn2ncc(-c3ccnc(N4CCC45COC5)n3)c2c1	binding	–	1 µM	76
Cn1cc(Cl)c2c(Oc3c(F)cc(Nc4cc(Cl)nc(N)n4)cc3F)ccnc21	cell-free assay	competition with immobilised ligand	0.1 µM	93
CC1CCCN1c1nccc(-c2cnn3ncccc23)n1 (stereo not drawn)	binding	–	1 µM	100
C=CC(=O)N1CCC(C(=O)NCC(=O)N2CCN(c3nc(-c4cnc(N)nc4C(F)F)nc(N4CCOCC4)n3)CC2)CC1	binding	competition with immobilised ligand	1 µM	100
O=C(Nc1c[nH]nc1C(=O)NC1CCNCC1)c1cc(F)cc(F)c1	binding	competition with immobilised ligand	1 µM	100
C[C@H]1CCN(c2nccc(-c3cnn4ncccc34)n2)C1	binding	–	1 µM	100
COc1cccc(CNC(=O)c2nc3scc(COCc4ccc(C(=O)O)cc4)c3c(=O)[nH]2)c1	cell-free assay	competition with immobilised ligand	1 µM	96.9
Cc1cnc(Nc2ccc(C(=O)N3CCC(N4CCCC4)CC3)cc2)nc1-c1cc2ccccc2s1	binding	competition with immobilised ligand	1 µM	15
COc1cnc(Nc2cccc(S(N)(=O)=O)c2)nc1N1CCN(c2ccccc2)CC1	binding	competition with immobilised ligand	1 µM	96
O=C(NCCCN1CCOCC1)c1ccc(Nc2ncc(Cl)c(-c3ccc(Cl)s3)n2)cc1	binding	competition with immobilised ligand	1 µM	19
Nc1ncc2c(n1)-c1c([nH]c3ccc(C#CC4CC4)cc13)CCCC2	binding	competition with immobilised ligand	1 µM	98
O=C(c1ccc(Nc2nccc(-c3cc4ccccc4s3)n2)cc1)N1CCC(N2CCCC2)CC1	binding	competition with immobilised ligand	1 µM	65
FC(F)(F)c1ccc2c(c1)nc(-c1cccnc1)n2C1CC1	cell-free assay	competition with immobilised ligand	1 µM	100
N[C@H]1CCN(c2nccc(-c3cnn4ncccc34)n2)C1	binding	–	1 µM	100
O=C(NCc1ncc(C(F)(F)F)cc1Cl)c1ccc2c(c1)C1(CCS(=O)(=O)CC1)[C@H](C1CC1)N2S(=O)(=O)c1ccc(F)cc1	cell-free assay	competition with immobilised ligand	1 µM	100
CN(CCCC(F)(F)F)c1nccc(-c2cnn3ncccc23)n1	binding	–	1 µM	97
c1cncc(-c2cccc(Nc3nccc(NC4CCCCC4)n3)c2)c1	binding	competition with immobilised ligand	10 µM	100
CNCc1ccccc1-c1csc([C@@H](C)Nc2nc(C)nc3cc(OC)c(OC)cc23)c1	cell-free assay	competition with immobilised ligand	1 µM	100
CCN1CCN(Cc2ccc(C(=O)Nc3ccc(C)c(Oc4ccc5c(c4)CC(=O)N5)c3)cc2C(F)(F)F)CC1	binding	competition with immobilised ligand	1 µM	100
CNC(=O)c1ccc(Nc2ncc(C(F)(F)F)c(NCc3nccnc3N(C)S(C)(=O)=O)n2)cc1	cell-free assay	competition with immobilised ligand	0.1 µM	97
CN(C)c1nccc(-c2cnn3ncccc23)n1	binding	–	1 µM	100
